Results reported in ChEMBL document CHEMBL3351291, “Lajollamycins, nitro group-bearing spiro-β-lactone-γ-lactams obtained from a marine-derived Streptomyces sp” (J Nat Prod, 2014).
Calls of active or inactive are those of the source. The calls are words filed in the database; no cut-off is given here.

What was measured:
[1] = system: MDA-MB-231; test: Cytotoxicity against human MDA-MB-231 cells; format: functional, cell-based
[2] = system: Proteus hauseri; test: Antibacterial activity against Proteus hauseri NBRC 3851; format: functional
[3] = Cytotoxicity against human HCT116 cells; format: functional, cell-based; settings: HCT-116
[4] = system: Kocuria rhizophila; test: Antibacterial activity against Kocuria rhizophila NBRC 12708; format: functional
[5] = system: Salmonella enterica; test: Antibacterial activity against Salmonella enterica ATCC 14028; format: functional
[6] = system: Aspergillus fumigatus; test: Antifungal activity against Aspergillus fumigatus; format: functional, organism-based
[7] = Cytotoxicity against human SNU638 cells; format: functional, cell-based; settings: SNU-638
[8] = Cytotoxicity against human SKHEP1 cells; format: functional, cell-based; settings: SK-HEP1
[9] = Inhibition of Candida albicans isocitrate lyase using isocitrate substrate
Method in brief: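 Recombinant ICL at 2.5 μg/mL in 20 mM sodium phosphate buffer, pH 7.0, with 1.27 mM threo-DL(+)-isocitrate, 3.75 mM MgCl2 and 4.1 mM phenylhydrazine. Reaction started on substrate addition, with or without inhibitor in DMSO (0.5% final). After 30 min at 37 °C, glyoxylate phenylhydrazone was read at 324 nm. Percent inhibition was taken against an inhibitor-free control, with 3-nitropropionic acid as positive control.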

[10] = system: Escherichia coli; test: Antibacterial activity against Escherichia coli ATCC 35270; format: functional
[11] = system: Staphylococcus aureus; test: Antibacterial activity against Staphylococcus aureus ATCC 6538p; format: functional
[12] = system: K562; test: Cytotoxicity against human K562 cells; format: functional, cell-based
[13] = system: Candida albicans; test: Antifungal activity against Candida albicans; format: functional, organism-based
[14] = system: Bacillus subtilis; test: Antibacterial activity against Bacillus subtilis ATCC 6633; format: functional
[15] = system: A549; test: Cytotoxicity against human A549 cells; format: functional, cell-based

CO[C@@H](C[C@@H](C)[C@@H](O)/C=C/C=C/CNC(=O)C(C)(C)[C@H](O)/C(C)=C/C=C/C=C/C(C)=C(\C)[N+](=O)[O-])[C@]1(O)[C@@H](C)C(=O)N(C)[C@@]12COC2=O
IC50 [1]: > 100 µM | MIC [2]: > 128 µg/mL | IC50 [3]: > 100 µM | MIC [4]: > 128 µg/mL | MIC [5]: > 128 µg/mL | Activity [6]: inactive | IC50 [7]: > 100 µM | IC50 [8]: > 100 µM | IC50 ([9]; read-out: IC50): 40 µM | MIC [10]: > 128 µg/mL | MIC [11]: > 128 µg/mL | IC50 [12]: > 100 µM | Activity [13]: inactive | MIC [14]: > 128 µg/mL | IC50 [15]: > 100 µM

CO[C@@H](C[C@@H](C)[C@@H](O)/C=C/C=C/CNC(=O)C(C)(C)[C@H](O)\C(C)=C/C=C/C=C/C(C)=C(\C)[N+](=O)[O-])[C@]1(O)[C@@H](C)C(=O)N(C)[C@]12C(=O)O[C@@H]2C
IC50 [1]: > 100 µM | MIC [2]: > 128 µg/mL | IC50 [3]: > 100 µM | MIC [4]: > 128 µg/mL | MIC [5]: > 128 µg/mL | Activity [6]: inactive | IC50 [7]: > 100 µM | IC50 [8]: > 100 µM | IC50 ([9]; read-out: IC50): 120 µM | MIC [10]: > 128 µg/mL | MIC [11]: > 128 µg/mL | IC50 [12]: > 100 µM | Activity [13]: inactive | MIC [14]: > 128 µg/mL | IC50 [15]: > 100 µM

CO[C@@H](C[C@@H](C)[C@@H](O)/C=C/C=C/CNC(=O)C(C)(C)[C@H](O)/C(C)=C/C=C/C=C/C(C)=C(\C)[N+](=O)[O-])[C@]1(O)[C@@H](C)C(=O)N(C)[C@]12C(=O)O[C@@H]2C
IC50 [1]: > 100 µM | MIC [2]: > 128 µg/mL | IC50 [3]: > 100 µM | MIC [4]: > 128 µg/mL | MIC [5]: > 128 µg/mL | Activity [6]: inactive | IC50 [7]: > 100 µM | IC50 [8]: > 100 µM | IC50 ([9]; read-out: IC50): 50 µM | MIC [10]: > 128 µg/mL | MIC [11]: > 128 µg/mL | IC50 [12]: > 100 µM | Activity [13]: inactive | MIC [14]: > 128 µg/mL | IC50 [15]: > 100 µM

COC(CC(C)C(O)/C=C/C=C/CNC(=O)C(C)(C)C(O)\C(C)=C/C=C\C=C\C(C)=C(/C)[N+](=O)[O-])C1(O)C(C)C(=O)N(C)C12C(=O)OC2C (stereo unspecified) [LAJOLLAMYCIN]
IC50 [1]: > 100 µM | MIC [2]: > 128 µg/mL | IC50 [3]: > 100 µM | MIC [4]: > 128 µg/mL | MIC [5]: > 128 µg/mL | Activity [6]: inactive | IC50 [7]: > 100 µM | IC50 [8]: > 100 µM | IC50 ([9]; read-out: IC50): 42 µM | MIC [10]: > 128 µg/mL | MIC [11]: > 128 µg/mL | IC50 [12]: > 100 µM | Activity [13]: inactive | MIC [14]: > 128 µg/mL | IC50 [15]: > 100 µM

O=C(O)CC[N+](=O)[O-]
IC50 [9]: 4.2 µg/mL
